# Cav32 inh: human Cav3.2 channel inhibition, primary screen. O95180. Cav3.2-expressing cells, Fluo-4 calcium fluorescence FDSS; hits give low values. B-score at 10 µM. 100,000 compounds, 4% hits. AID 449739;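 active means single-dose well whose peak fluorescence ratio is a statistical outlier from its plate by either plate-standardised score or position-corrected B-score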
# EphB4 ephrin blk: EphB4-ephrin-B2 interaction antagonism; 97,000 compounds, 0.15% hits; P54760; inhibition, % at 7 µM; EphB4 LBD / TNYL-RAW-Alexa532 peptide, fluorescence polarization;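 active means inhibition above the screen-wide mean inhibition plus 3 SD, cut at about 15% in these data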;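 further: 0% = DMSO wells and 100% = excess unlabeled TNYL-RAW peptide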
# Rev-RRE block: inhibitors of HIV-1 Rev-RRE RNA interaction | P05866 | Rev peptide-RRE RNA binding, FRET | inhibition, % at 8 µM | 97,000 compounds, 0.79% hits;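 active means inhibition above the screen-wide mean plus 3 SD, cut at about 35% in these data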;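 further: 0% = median DMSO wells and 100% = median Neomycin B control wells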
#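 assay system = Cy5-tagged RRE RNA duplex with fluorescein-tagged Rev peptide | incubation = 5 + 15 min at 25 °C | also added = labelled Rev peptide | measure = % inhibition of FRET ratio versus controls | benchmarks = DMSO wells as 0% and neomycin B wells as 100% inhibition | measured by = FRET fluorescence readout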
# DAT uptake mod: human DAT dopamine uptake with cocaine, either direction. Q01959. LLC-PK1 hDAT cells, [14C]-dopamine uptake with cocaine IC80; actives deviate in either direction. B-score at 10 µM. 110,000 compounds, 1.3% hits;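 active means Z score or B-score, a plate-position-corrected score, falls beyond the plate's 99.7% confidence bounds, in either direction; inactive means both scores lie inside the 99.7% bounds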;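 further: scored against the spread of the other compound wells on the same plate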
# Target sequence (Q01959 whole entry, looked up): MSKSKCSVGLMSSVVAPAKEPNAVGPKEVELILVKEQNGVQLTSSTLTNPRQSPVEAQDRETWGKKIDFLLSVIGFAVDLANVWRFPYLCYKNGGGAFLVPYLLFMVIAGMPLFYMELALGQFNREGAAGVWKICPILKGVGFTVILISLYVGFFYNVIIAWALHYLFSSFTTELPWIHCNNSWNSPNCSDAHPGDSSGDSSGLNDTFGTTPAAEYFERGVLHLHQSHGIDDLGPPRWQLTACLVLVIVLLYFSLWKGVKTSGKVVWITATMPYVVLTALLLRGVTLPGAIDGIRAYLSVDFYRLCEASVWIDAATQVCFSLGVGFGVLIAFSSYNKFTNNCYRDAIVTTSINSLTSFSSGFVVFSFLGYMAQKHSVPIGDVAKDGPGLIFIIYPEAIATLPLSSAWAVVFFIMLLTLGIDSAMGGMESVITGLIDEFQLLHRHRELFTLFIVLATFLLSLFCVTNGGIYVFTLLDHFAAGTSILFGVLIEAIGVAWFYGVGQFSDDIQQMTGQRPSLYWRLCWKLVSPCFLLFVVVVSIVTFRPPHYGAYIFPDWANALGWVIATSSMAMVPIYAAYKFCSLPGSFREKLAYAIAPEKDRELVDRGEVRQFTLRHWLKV
# * = called active by the depositor; · = no result shown; [ ] = another dose, or the depositor's remark. This is a sample that favours compounds with a hit; in the whole collection about 5.4% have one here.
SMILES,Cav32 inh,EphB4 ephrin blk,Rev-RRE block,DAT uptake mod
O=C(Nc1nnc(C2CCCCC2)s1)c1ccco1,-0.367,-1.4,-1.8,-1.74*
CCCC/C=C/C(NC(=O)c1ccc(C(=O)OC)cc1)c1ccccc1 (stereo unspecified),-0.63,·,·,-0.512
N#C/C(=C(/O)COC(=O)Cc1c[nH]c2ccccc12)c1nc2ccccc2[nH]1,-7*,2.1,22.8,-0.153
CCCCCCN1C(=O)C(O)=C(C(C)=O)C1c1ccc(Cl)cc1 (stereo unspecified),-7.81*,·,·,-0.488
CCCCn1nc(NC(=O)c2cccs2)c2cc3ccccc3nc21,-4*,3.7,9.7,0.817
C=CCn1c(SCC(=O)Nc2ccc3c(c2)OCO3)nnc1-c1cc(Br)ccc1O,-6.61*,-2.9,6.7,-0.145
CC(C)C(=O)Nc1ccc(C(=O)c2ccccc2)cc1,0.964,5.2,2.2,1.15
COC(=O)c1ccc(CSc2nc3ccccc3c(=O)n2CC(C)C)o1,-4.68*,-2.0,4.5,-0.116
Nc1nc(SCC(=O)Nc2ccccc2-c2ccccc2)n[nH]1,0.598,-0.4,10.6,-0.942
COC(=O)c1ccc(CSc2nnc(Nc3ccc(OC)cc3)s2)o1,-0.11,10.1,3.7,-0.574
CCC(=O)N1CCN(c2ccc(OC)cc2[N+](=O)[O-])CC1,0.716,7.7,-0.2,-0.185
CC(=O)c1ccc(NS(=O)(=O)Cc2ccc(Cl)cc2)cc1,-0.0645,2.9,6.0,3.18*
CCN1C(=O)c2cccc3c(NC(=O)c4ccc(S(=O)(=O)N(C)C)cc4)ccc1c23,0.498,·,·,0.0624
O=C(NC1CCCC1)c1cnc2n(c1=O)CCS2,0.39,4.9,5.6,0.16
O=C(Nc1nnc(-c2ccc3c(c2)CCCC3)o1)c1ccccc1,-5.59*,-4.2,4.4,-0.0797
COc1ccccc1NC(=O)c1nnn(Cc2ccccc2)c1NC(=O)C(F)(F)F,-7.74*,-8.7,0.4,0.154
Cc1cc(C)c(-c2cc(NC(=O)CSc3n[nH]c(N)n3)n(-c3ccccc3)n2)cc1C,-2.27,-1.6,8.6,3.29*
CCOc1cc(C)c(Cl)cc1S(=O)(=O)n1cnc2ccccc21,-5.67*,-4.2,13.8,-0.407
O=C(Nc1cccc(NC(=O)c2ccc(-c3cccc(Br)c3)o2)c1)c1ccco1,-2.89,2.4,-1.3,1.44
COCCN(CC(=O)NC1CCCCC1)C(=O)CSc1nc2ccccc2o1,1.35,-6.5,4.9,-0.363
CC(C)(C)C(=O)c1sc(Nc2ccccc2)nc1N,-1.76,4.0,0.6,1.32*
COc1cccc(C2=NOC(C(=O)Nc3cccc(C(C)=O)c3)C2)c1OC (stereo unspecified),-0.0264,6.2,7.7,0.472
Cn1c(SCC#N)nnc1-c1cnccn1,0.0138,-5.1,-2.1,0.0494
COc1ccc(S(=O)(=O)N2CCN(CC(=O)Nc3ccc(C)c(F)c3)CC2)cc1,-4.2*,-3.0,14.8,0.00615
CCC(C)(C)n1nnnc1C(c1ccncc1)N1CCC(Cc2ccccc2)CC1 (stereo unspecified),-3.7*,1.2,-0.4,0.00549
SMILES,Cav32 inh,EphB4 ephrin blk,Rev-RRE block,DAT uptake mod
O=c1ccn(-c2cccc(C(F)(F)F)c2)nc1-c1ccn(-c2cccc(Cl)c2)n1,-5.69*,4.5,6.6,-0.122
CCOC(=O)Cc1csc(NC(=O)COc2ccc(N(C)S(=O)(=O)c3cccs3)cc2)n1,-4.67*,·,·,0.293
Cc1oc(-c2ccccc2F)nc1CS(=O)(=O)CC(=O)N1CCCCCC1,0.637,-6.3,-1.4,0.00157
Cc1ccsc1C1Nc2ccc3ncccc3c2C2=C1C(=O)CC(C)(C)C2 (stereo unspecified),-3.86*,1.9,6.7,-1.69
COc1ccc(-n2c(C)cc(C(=O)Cn3nnc4ccccc4c3=O)c2C)cc1,-1.86,10.0,2.1,0.23
COc1ccc(-c2c([C@H]3[C@H]4C=CC[C@@H](C)[C@@H]4C(=O)N3Cc3ccccc3)ccc3ccccc23)cc1OC,-1.4,·,·,0.0391
N#Cc1c(NC(=O)CSc2nc3c(c(C(F)(F)F)n2)CCc2ccccc2-3)sc2c1CCCC2,-1.34,-1.4,10.2,-0.169
CCCCN1C(=S)NC[C@@H]1Cc1ccccc1,-0.0182,·,·,-1.03
C=CCn1c(SCC(=O)NCc2ccc3c(c2)OCO3)nnc1C1COc2ccccc2O1 (stereo unspecified),-3.32,-7.0,1.7,1.39
COc1ccccc1N1CCN(C(=O)c2cc(-c3ccc(Cl)cc3)on2)CC1,-2.39,0.9,3.4,0.494
N=C1/C(=C\c2ccc(SCc3ccco3)o2)C(=O)N=C2SC=NN12,0.00143,-7.4,58.9*,0.0315
CC(C)(C)c1cc(S(=O)(=O)CCc2ccccn2)cc(C(C)(C)C)c1F,-4.01*,-0.5,5.6,-0.332
Nc1nc(N)c2sc3nc(C(F)(F)F)cc(C(F)(F)F)c3c2n1,0.0618,3.9,37.0*,1.33
CCc1ccc(/C=C/C(=O)C2C(=O)c3ccccc3C2=O)cc1,-3.79*,-3.5,5.1,0.208
O=C(CSc1ccc2ccccc2n1)N1CCC(c2noc3ccc(F)cc23)CC1,-6.46*,7.9,6.8,0.104
O=C1c2cccc3c(O)ccc(c23)C(=O)N1Cc1ccccc1,-10.1*,9.8,130.5*[fluorescence artefact?],-0.192
Cc1nnc(NC(=O)c2cccc(NC(=O)C(C)C)c2)s1,0.403,4.5,6.7,-7*
CC/C(=N\n1nnnc1Nc1ccccc1)c1ccccc1,-5.73*,6.9,7.8,1.15
O=C(Cn1ncc2c1-c1ccccc1OC2)Nc1cccc(Cl)c1,-4.99*,-2.4,11.0,-0.13
CC(C)(C)n1nnnc1C(c1ccc(Cl)cc1)N(Cc1cccnc1)Cc1ccco1 (stereo unspecified),-9.48*,4.4,4.1,0.147
COc1[nH]c(/N=C/c2ccccc2)c(C#N)c1C#N,-5.92*,3.9,38.0*,0.529
CC(C)C(NC(=O)OCc1ccccc1)C(=O)NCC(=O)OC(C)(C)C (stereo unspecified),1.05,7.0,3.5,-0.00392
COC(=O)c1ccc(CSc2nnc(Nc3ccccc3OC)s2)o1,-1.31,-10.1,8.5,3.47*
CC(C)c1ccc(/C=N/n2nnnc2Nc2ccccc2)cc1,-0.0169,-5.1,-0.3,-0.96
CCOc1ccc(OC(=O)NC(c2ccccc2)C(Cl)(Cl)Cl)cc1 (stereo unspecified),-3.49*,1.1,5.1,0.00292
SMILES,Cav32 inh,EphB4 ephrin blk,Rev-RRE block,DAT uptake mod
Cc1nc2sccn2c1-c1csc(NCc2ccccc2)n1,-2.37,-0.2,-2.7,1.09
CCCC(C(=O)NCc1ccco1)N(C(=O)CNS(=O)(=O)c1ccccc1)c1ccccc1OC (stereo unspecified),-5.43*,-5.8,0.2,0.173
C=CCn1c(SCC(=O)Nc2ccc3c(c2)OCO3)nnc1-c1ccccc1,0.429,3.9,-0.3,0.186
Cn1cnnc1SCC(=O)Nc1ccc2nc(SCc3cccc4ccccc34)sc2c1,0.0809,16.9*,1.4,-0.0313
CCN(CC)c1cc(C)c2cc(NC(=O)c3ccc(Br)o3)ccc2n1,-0.393,2.5,14.1,0.822
N#Cc1ccc(Oc2ccc(/C=N/O)cn2)cc1,0.348,3.2,6.5,-0.224
N#CC(c1ccc(Cl)cc1)c1ccc2c(C(F)(F)F)cc(C(F)(F)F)nc2n1 (stereo unspecified),-2.53,0.3,-0.4,-3.65*
CCCCCCn1c2c(c(=N)c3c1CCC3)CCC2,-1.51,0.4,1.6,-0.497
CCn1c(=O)c(C(=O)Nc2cccnc2)c(O)c2ccccc21,·,2.9,8.6,·
